The values that follow come from ChEMBL document CHEMBL4602726, “Discovery of the First Vitamin K Analogue as a Potential Treatment of Pharmacoresistant Seizures” (J Med Chem, 2020).

Structures are written as SMILES.

The target in series [1] is Voltage-gated inwardly rectifying potassium channel KCNH2 (Homo sapiens, UniProt Q12809). Put plainly: Inhibition of human ERG.
Series [2] in a line: Drug level in CD1 mouse brain at 400 mg/kg, ip after 8 hrs by LC-MS/MS analysis. The series is classed as ADME, organism-based. The note with it: read-out: Drug uptake. The procedure, abridged: (§1)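 Male mice fasted overnight and given ip dose in 95% Miglyol 840/5% DMSO. Plasma precipitated 3:1 with acetonitrile plus internal standard. Brain homogenized 3:1 in PBS, then acetonitrile extraction. LC-MS/MS in MRM mode, standard curve 1 ng/mL–10 μg/mL. Ratio = mean tissue (ng/g) over mean plasma (ng/mL) concentration.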

The species named for a further series is Danio rerio. Description: Increase in ATP concentration in zebrafish at 1 uM incubated for 24 hrs by fluorometric ATP assay relative to control. In kind it is functional. The procedure, abridged: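 7 dpf zebrafish larvae, one per well, kept at 28.5°C for 24 h with compound in E3 buffer (DMSO stock). DMSO vehicle in control wells. Twelve fish per condition pooled, flash-frozen, homogenized in ATP buffer and centrifuged. ATP in the supernatant read by fluorescence at ex 535/em 587 nm, normalized to total protein (BCA), and expressed as nmole/mg relative to DMSO control. n = 7–13.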

The nature of series [3]: Drug level in CD1 mouse plasma at 400 mg/kg, ip after 4 hrs by LC-MS/MS analysis. In kind it is ADME, organism-based. The procedure, abridged:
as §1

The nature of series [4]: Toxicity in CF1 mouse assessed as induction of motor/sedative effects at 400 mg/kg, ip. The series is classed as organism-based. The note with it: in vivo. The procedure, abridged: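 Rotarod at 6 rpm on the same animals immediately before 6 Hz stimulation, 1 h after ip dosing. A mouse falling three times within one minute was scored impaired.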

What is called IC50 is the concentration at which inhibition is half-maximal. High values mean a need for much substance, low ones inhibition by little substance.

Chain of Voltage-gated inwardly rectifying potassium channel KCNH2 (Q12809 whole entry): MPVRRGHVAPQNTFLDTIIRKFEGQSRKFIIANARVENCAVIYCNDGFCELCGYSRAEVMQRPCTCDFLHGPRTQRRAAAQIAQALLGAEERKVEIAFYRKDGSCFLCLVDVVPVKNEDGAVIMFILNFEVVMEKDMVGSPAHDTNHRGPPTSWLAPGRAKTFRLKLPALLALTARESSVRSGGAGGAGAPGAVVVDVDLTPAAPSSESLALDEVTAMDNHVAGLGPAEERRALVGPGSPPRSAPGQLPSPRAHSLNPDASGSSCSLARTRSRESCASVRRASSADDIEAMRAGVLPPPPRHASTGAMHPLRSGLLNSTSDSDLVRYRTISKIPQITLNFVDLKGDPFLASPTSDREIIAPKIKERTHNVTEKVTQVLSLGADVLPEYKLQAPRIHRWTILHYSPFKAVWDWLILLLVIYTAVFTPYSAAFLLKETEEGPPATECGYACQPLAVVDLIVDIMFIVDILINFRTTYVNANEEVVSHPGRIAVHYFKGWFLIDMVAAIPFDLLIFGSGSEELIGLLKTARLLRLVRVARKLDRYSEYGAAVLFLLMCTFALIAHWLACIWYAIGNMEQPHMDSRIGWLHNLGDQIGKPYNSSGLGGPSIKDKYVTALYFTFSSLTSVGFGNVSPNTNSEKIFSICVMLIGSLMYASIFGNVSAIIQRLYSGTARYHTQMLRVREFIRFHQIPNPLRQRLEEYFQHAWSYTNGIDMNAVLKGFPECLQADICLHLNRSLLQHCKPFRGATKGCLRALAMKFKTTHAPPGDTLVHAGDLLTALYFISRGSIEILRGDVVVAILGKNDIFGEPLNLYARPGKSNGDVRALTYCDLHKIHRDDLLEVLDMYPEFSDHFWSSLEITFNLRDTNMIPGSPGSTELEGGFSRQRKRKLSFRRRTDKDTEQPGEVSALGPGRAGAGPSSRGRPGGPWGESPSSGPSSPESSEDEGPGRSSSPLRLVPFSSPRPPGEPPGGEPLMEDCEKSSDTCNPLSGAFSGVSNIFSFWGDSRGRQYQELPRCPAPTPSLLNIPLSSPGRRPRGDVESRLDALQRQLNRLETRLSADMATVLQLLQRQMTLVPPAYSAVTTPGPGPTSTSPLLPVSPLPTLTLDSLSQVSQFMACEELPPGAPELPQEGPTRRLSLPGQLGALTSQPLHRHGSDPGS

In turn, `CC(C)CCNC1=CC(=O)c2ccccc2C1=O` registered an IC50 in series [1] of more than 30 µM. Besides, the concentration at 8 h in series [2] turned out to be 2630 ng/g. Moreover, the Activity in the series filed under Danio rerio is given as 19%; in series [4], “Non-Toxic”. The compound further showed a concentration at 4 h in series [3] of 3740 ng/mL.
